Reference: PubChem BioAssay AID624013 (Broad Institute, 2012)
“And” between values parts separate entries of the source, which are not always exact repeats. Equal values may be shown once. The source made the active and inactive calls.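 How the source made its calls: active means compounds whose fitted growth inhibition curve reaches half effect at or below twice the top tested dose; inconclusive means flat inhibition between 30 and 70 percent, or poor fit; inactive means the rest.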

Tested on: Candida glabrata growth, glucose medium, OD600, 48 h
Test: C. glabrata growth inhibition on glucose, dose response, glucose medium, plate reader, dry powder, set 4 (AID 624013)
Conditions: not given
Outline: (§1)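 System: Candida glabrata yeast cells, whole organism / Control set: amphotericin B 10 µM, positive / Signal: optical density at 600 nm (absorbance) / Buffer or medium: CSM-glucose medium / Schedule: compound exposure 48 h at 30 °C, static, humidified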

SMILES | AC50 [nM]
CC1/C=C/C=C\C=C\C=C\C=C\C=C\C=C\C(O[C@H]2OC(C)C(O)C(N)C2O)CC2OC(O)(CC(O)CC(O)C(O)CCC(O)CC(O)CC(=O)OC(C)C(C)C1O)CC(O)C2C(=O)O (stereo partly drawn) | 2120

Tested on: not listed separately
Test: as above
Conditions: Candida glabrata growth, glucose medium, OD600, 48 h; at 3 µM (top of the series)
Outline: as §1

SMILES | activity change, negative = inhibition
CCOC(=O)N1C(=O)C2(CCCCC2)N(c2ccc(F)cc2)C1=S | -16.3% (inactive)
CCOC(=O)N1C(=O)C2(CCCCC2)N(c2ccc(C#N)cc2)C1=S | -17% (inactive)
CCOC(=O)N1C(=O)C2(CCCCC2)N(c2ccc(C)cc2)C1=S | -13.3% (inactive) and -16.5% (inactive)
CCOC(=O)N1C(=O)C2(CCCCC2)N(c2ccccc2)C1=S | -11.8% (inactive)
CCOC(=O)N1C(=O)C2(CCCCC2)N(c2cccc(C)c2)C1=S | -14.7% (inactive)
CCOC(=O)N1C(=O)C2(CCCCC2)N(c2ccc(Cl)cc2)C1=S | -19.6% (inactive)
C/C=C/[C@@H]1[C@H]2C[C@@H](C)CC[C@@H]2C(C)=C[C@H]1C(=O)c1c(O)c(-c2ccc(O)cc2)c[nH]c1=O | -2.31% (inactive)
